Results: ChEMBL document CHEMBL1799960, “Diadenosine 5',5''-(boranated)polyphosphonate analogues as selective nucleotide pyrophosphatase/phosphodiesterase inhibitors” (J Med Chem, 2010)

Tests used:
Autotaxin (Homo sapiens) = Autotaxin (Homo sapiens) (UniProt Q13822); assay: Inhibition of human NPP2 expressed in COS7 cells assessed as production of p-nitrophenol using pnp-TMP as the substrate at 100 uM after 15 mins […]; assay type: cell-based; conditions: COS-7
Summary of the method: (§1)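 Human NPP1, NPP2 (membrane lysate or conditioned medium for the secreted form) or NPP3 from transfected COS-7 cells, preincubated 3 min at 37 °C in 50 mM Tris pH 8.5 buffer with CaCl2, NaCl and KCl. Substrate and inhibitor both at 100 μM final. pnp-TMP: p-nitrophenol read at 405 nm at 15 min. ATP or Ap5A: stopped at 30 min with perchloric acid, then HPLC. Results as % residual activity versus control; three to six experiments in triplicate.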

[1] = target: T1, Ectonucleotide pyrophosphatase/phosphodiesterase family member 3 (Homo sapiens) (UniProt O14638); assay: Inhibition of human NPP3 expressed in COS7 cells assessed as production of p-nitrophenol using pnp-TMP as the substrate at 100 uM after 15 mins by malachite green reagent method; assay type: cell-based; conditions: COS-7; summary of the method: as §1
T1 sequence (whole entry): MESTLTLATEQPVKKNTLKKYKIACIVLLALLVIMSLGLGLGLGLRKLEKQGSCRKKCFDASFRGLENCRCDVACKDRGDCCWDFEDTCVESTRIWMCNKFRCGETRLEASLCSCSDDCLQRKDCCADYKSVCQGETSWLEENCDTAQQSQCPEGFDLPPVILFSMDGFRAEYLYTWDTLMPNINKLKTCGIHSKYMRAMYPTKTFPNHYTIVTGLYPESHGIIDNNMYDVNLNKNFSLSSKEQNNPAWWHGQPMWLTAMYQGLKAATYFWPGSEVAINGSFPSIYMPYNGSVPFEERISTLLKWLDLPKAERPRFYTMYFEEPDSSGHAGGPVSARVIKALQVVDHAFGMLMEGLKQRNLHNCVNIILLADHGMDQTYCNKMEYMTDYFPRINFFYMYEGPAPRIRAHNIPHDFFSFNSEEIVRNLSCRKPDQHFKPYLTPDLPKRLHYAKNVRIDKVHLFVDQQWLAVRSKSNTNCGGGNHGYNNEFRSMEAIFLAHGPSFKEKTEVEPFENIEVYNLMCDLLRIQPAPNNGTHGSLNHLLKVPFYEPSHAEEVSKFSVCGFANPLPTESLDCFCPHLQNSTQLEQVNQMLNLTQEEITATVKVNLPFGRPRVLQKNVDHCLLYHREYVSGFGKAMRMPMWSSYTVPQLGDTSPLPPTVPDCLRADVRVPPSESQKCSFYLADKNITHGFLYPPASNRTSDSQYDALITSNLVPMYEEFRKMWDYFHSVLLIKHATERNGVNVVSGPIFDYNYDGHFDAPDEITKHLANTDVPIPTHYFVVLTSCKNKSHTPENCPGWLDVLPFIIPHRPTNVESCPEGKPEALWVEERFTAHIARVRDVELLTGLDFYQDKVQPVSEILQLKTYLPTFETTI

[2] = target: T1, Ectonucleotide pyrophosphatase/phosphodiesterase family member 3 (Homo sapiens); assay: Activity of human NPP3 expressed in COS7 cells assessed as production of p-nitrophenol using Ap5A as the substrate at 100 uM after 30 mins by malachite green reagent method; assay type: cell-based; conditions: COS-7
[3] = target: T2, Ectonucleotide pyrophosphatase/phosphodiesterase family member 1 (Homo sapiens, UniProt P22413); assay: Inhibition of human NPP1 expressed in COS7 cells assessed as enzyme-substrate-inhibitor dissociation constant using pnp-TMP as the substrate after 15 mins […]; assay type: cell-based, COS-7
T2 sequence (P22413 whole entry): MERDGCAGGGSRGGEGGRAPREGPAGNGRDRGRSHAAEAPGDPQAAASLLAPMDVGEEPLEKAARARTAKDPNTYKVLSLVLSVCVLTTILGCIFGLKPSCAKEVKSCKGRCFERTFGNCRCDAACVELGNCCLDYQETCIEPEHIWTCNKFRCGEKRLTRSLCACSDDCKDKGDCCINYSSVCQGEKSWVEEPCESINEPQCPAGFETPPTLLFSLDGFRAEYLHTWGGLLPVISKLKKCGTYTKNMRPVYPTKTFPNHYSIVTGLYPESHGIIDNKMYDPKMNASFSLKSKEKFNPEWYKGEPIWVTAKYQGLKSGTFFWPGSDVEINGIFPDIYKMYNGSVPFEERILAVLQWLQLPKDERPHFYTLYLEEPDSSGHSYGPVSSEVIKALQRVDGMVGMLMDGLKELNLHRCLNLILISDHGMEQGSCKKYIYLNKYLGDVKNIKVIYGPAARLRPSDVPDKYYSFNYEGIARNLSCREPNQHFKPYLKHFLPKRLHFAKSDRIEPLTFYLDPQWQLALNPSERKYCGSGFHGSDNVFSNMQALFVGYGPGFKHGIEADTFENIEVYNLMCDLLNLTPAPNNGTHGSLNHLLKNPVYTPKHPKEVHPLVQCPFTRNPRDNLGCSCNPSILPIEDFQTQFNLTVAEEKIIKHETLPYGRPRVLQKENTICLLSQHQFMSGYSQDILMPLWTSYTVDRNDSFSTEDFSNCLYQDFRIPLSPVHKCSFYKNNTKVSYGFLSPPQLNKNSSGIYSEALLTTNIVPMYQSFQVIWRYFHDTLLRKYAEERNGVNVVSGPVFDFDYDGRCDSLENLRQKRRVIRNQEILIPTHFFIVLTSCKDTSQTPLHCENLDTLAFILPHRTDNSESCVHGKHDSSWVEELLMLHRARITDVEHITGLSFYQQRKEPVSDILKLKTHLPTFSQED

[4] = target: T3, Ectonucleotide pyrophosphatase/phosphodiesterase family member 1 (Homo sapiens) (UniProt P22413); assay: Inhibition of human NPP1 expressed in COS7 cells assessed as amount of inorganic phosphate released using ATP as the substrate at 100 uM after 15 mins by malachite green reagent method; assay type: cell-based; conditions: COS-7
T3 sequence (whole entry): T2 sequence (P22413 whole entry)

[5] = target: T3, Ectonucleotide pyrophosphatase/phosphodiesterase family member 1 (Homo sapiens); assay: Activity of human NPP1 expressed in COS7 cells assessed as production of p-nitrophenol using Ap5A as the substrate at 100 uM after 30 mins by malachite green reagent method; assay type: cell-based; conditions: COS-7

`BP(=O)(OP(=O)(O)CP(=O)(O)OC[C@H]1O[C@@H](n2cnc3c(N)ncnc32)C[C@@H]1O)OP(=O)(O)CP(=O)(O)OC[C@H]1O[C@@H](n2cnc3c(N)ncnc32)C[C@@H]1O` showed an inhibition (Autotaxin (Homo sapiens)) of 95%, an inhibition [1] of 30% and an Activity [2] of 5.5%. It also gave a Ki [3] of 145 µM and an inhibition [4] of 70%.

Compound `Nc1ncnc2c1ncn2[C@@H]1O[C@H](COP(=O)(O)CP(=O)(O)OP(=O)(O)CP(=O)(O)OC[C@H]2O[C@@H](n3cnc4c(N)ncnc43)[C@H](O)[C@@H]2O)[C@@H](O)[C@H]1O` has an inhibition (Autotaxin (Homo sapiens)) of 95%, an inhibition [1] of 30% and an Activity [2] of 11%. The Ki [3] was 147 µM, the Activity [5] was 13% and the inhibition [4] was 70%.

`BP(=O)(OP(=O)(O)CP(=O)(O)OC[C@H]1O[C@@H](n2cnc3c(N)ncnc32)[C@H](O)[C@@H]1O)OP(=O)(O)CP(=O)(O)OC[C@H]1O[C@@H](n2cnc3c(N)ncnc32)[C@H](O)[C@@H]1O` gave an inhibition (Autotaxin (Homo sapiens)) of 95%, an inhibition [1] of 30% and an Activity [2] of 12%. For the same compound, the Ki [3] was 31 µM, the Activity [5] was 7.5% and the inhibition [4] was > 90%.

Compound `Nc1ncnc2c1ncn2[C@H]1C[C@H](O)[C@@H](COP(=O)(O)CP(=O)(O)OP(=O)(O)CP(=O)(O)OC[C@H]2O[C@@H](n3cnc4c(N)ncnc43)C[C@@H]2O)O1` has an inhibition (Autotaxin (Homo sapiens)) of 95%, an inhibition [1] of 30% and an Activity [2] of 5.5%. The Ki [3] was 80 µM, the Activity [5] was 2.3% and the inhibition [4] was > 90%.
